Measurements taken from ChEMBL document CHEMBL4382197, “Discovery of QCA570 as an Exceptionally Potent and Efficacious Proteolysis Targeting Chimera (PROTAC) Degrader of the Bromodomain and Extra-Terminal (BET) Proteins Capable of Inducing Complete and Durable Tumor Regression” (J Med Chem, 2018).
The source made the active and inactive calls. No cut-off for these calls is given here.

How the values were obtained:
RS4-11 [1] = assay: Induction of apoptosis in human RS4:11 cells at 0.3 to 10 nM after 24 hrs by Annexin V/propidium iodine-double staining-based flow cytometry relative to control; type: functional
Procedure, shortened: (§1)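 Leukemia cells were treated for 24 h or 48 h at the indicated concentrations. They were then collected, washed in cold PBS and stained with Annexin V and propidium iodide. Apoptotic fraction was measured by flow cytometry.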

RS4-11 [2] = assay: Antitumor activity against human RS4:11 cells xenografted in SCID mouse assessed tumor regression at 1 to 5 mg/kg, iv administered 3 times per week for 3 weeks; type: functional, organism-based
Procedure, shortened: (§2)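 RS4;11 xenografts: 5×10^6 cells in 50% Matrigel injected subcutaneously on the dorsal side of SCID mice, one tumor per mouse. Randomized to treatment or vehicle at ~100 mm3. Intravenous dosing on several schedules, including 3 times per week for 3 weeks and weekly. Volume = L × W2/2; body weight tracked.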

MV4-11 [3] = assay: Growth inhibition of human MV4-11 cells after 96 hrs by CCK8 assay; type: functional, cell-based; conditions: MV4-11, 96 h
MV4-11 [4] = assay: Antitumor activity against human MV4-11 cells xenografted in SCID mouse assessed tumor regression at 5 mg/kg, iv administered 3 times per week for 2 weeks; type: functional, organism-based
Procedure, shortened: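 MV4;11 xenografts: 5×10^6 cells in 50% Matrigel injected subcutaneously on the dorsal side of SCID mice, one tumor per mouse. Mice randomized at ~100 mm3. Dosed intravenously three times a week for two weeks. Tumor volume = L × W2/2; body weight monitored.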

[5] = molecular target: T1, Protein cereblon/Bromodomain-containing protein 2/Cullin-4A (Homo sapiens) (UniProt P25440+Q96SW2+Q13619); assay: Protac activity at cereblon/cullin 4A/BRD2 in human RS4:11 cells assessed as BRD2 degradation at 30 to 100 pM after 3 hrs by Western blot analysis; type: cell-based
Mus musculus [6] = assay: In vivo Protac activity at cereblon/cullin/BRD3 in tumor of human RS4:11 cells xenografted in SCID mouse assessed as reduction in BRD3 protein expression at 1 to 5 mg/kg, iv administered as single dose and measured at 1 to 6 hrs post dose by Western blot analysis; type: functional, organism-based
Procedure, shortened: (§3)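 SCID mice bearing subcutaneous RS4;11 tumors were given a single intravenous dose of 1 or 5 mg/kg. Tumors were harvested at 1, 6 and 24 h, two mice per time point. Tissue was ground in liquid nitrogen and lysed in CST buffer with protease inhibitors. 20 µg lysate per lane was probed for BRD2, BRD3, BRD4, c-Myc and cleaved PARP, with GAPDH as loading control.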

[7] = molecular target: T1, Protein cereblon/Bromodomain-containing protein 2/Cullin-4A (Homo sapiens); assay: Protac activity at cereblon/cullin 4A/BRD2 in human RS4:11 cells assessed as BRD2 degradation at 0.5 nM after 3 hrs in presence of neddylation inhibitor MLN4924 by Western blot analysis; type: cell-based
Procedure, shortened: (§4)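 RS4;11 cells were pre-treated for 2 h with DMSO, lenalidomide (10 μM), MLN4924 (1 μM) or MG-132 (20 μM). The degrader was then added at 0.5 nM for 3 h. Lysates were immunoblotted for BRD2, BRD3 and BRD4, with GAPDH as loading control.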

[8] = Drug uptake in kidney of SCID mouse xenografted with human RS4:11 cells at 5 mg/kg, iv measured at 6 hrs by LC-MS/MS analysis; type: ADME, organism-based; conditions: in vivo, BLD = below limit of detection
Procedure, shortened: (§5)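 Female SCID mice with RS4;11 tumors received a single 5 mg/kg intravenous dose in 20% PCP/80% PBS. Plasma (heparin) and tissues were taken at 1, 3 and 6 h, one mouse per time point in duplicate. Plasma was precipitated with acetonitrile containing internal standard. Tissues were homogenized 5:1 in 20% acetonitrile. Quantified by LC-MS/MS against spiked plasma standards (2–2000 ng/mL); values in ng/ml or ng/g.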

MV4-11 [9] = assay: Induction of apoptosis in human MV4-11 cells at 0.1 to 10 uM after 48 hrs by Annexin V/propidium iodine-double staining-based flow cytometry; type: functional, cell-based
[10] = Drug uptake in intestine of SCID mouse xenografted with human RS4:11 cells at 5 mg/kg, iv measured at 6 hrs by LC-MS/MS analysis; type: ADME, organism-based; conditions: in vivo, BLD = below limit of detection; procedure, shortened: as §5
[11] = Drug uptake in plasma of SCID mouse xenografted with human RS4:11 cells at 5 mg/kg, iv measured at 6 hrs by LC-MS/MS analysis; type: ADME, organism-based; conditions: in vivo, BLD = below limit of detection; procedure, shortened: as §5
[12] = molecular target: T1, Protein cereblon/Bromodomain-containing protein 2/Cullin-4A (Homo sapiens); assay: Protac activity at cereblon/cullin 4A/BRD2 in human RS4:11 cells assessed as BRD2 degradation at 0.5 nM after 3 hrs by Western blot analysis; type: cell-based
Mus musculus [13] = assay: In vivo Protac activity at cereblon/cullin/BRD4 in tumor of human RS4:11 cells xenografted in SCID mouse assessed as reduction in BRD4 protein expression at 1 to 5 mg/kg, iv administered as single dose and measured at 1 to 6 hrs post dose by Western blot analysis; type: functional, organism-based; procedure, shortened: as §3
MOLM-13 = assay: Induction of apoptosis in human MOLM13 cells after 24 hrs by Annexin V/propidium iodine-double staining-based flow cytometry; type: functional, cell-based; procedure, shortened: as §1
RS4-11 [14] = assay: Growth inhibition of human RS4:11 cells after 96 hrs by CCK8 assay; type: functional, cell-based; conditions: RS4-11, 96 h
[15] = molecular target: T2, Protein cereblon/Bromodomain-containing protein 4/Cullin-4A (Homo sapiens) (UniProt O60885+Q96SW2+Q13619); assay: Protac activity at cereblon/cullin 4A/BRD4 in human RS4:11 cells assessed as BRD4 degradation at 0.5 nM after 3 hrs in presence of proteasome inhibitor MG132 by Western blot analysis; type: cell-based; procedure, shortened: as §4
RS4-11 [16] = assay: Antitumor activity against human RS4:11 cells xenografted in SCID mouse assessed tumor growth inhibition at 5 mg/kg, iv administered weekly; type: functional, organism-based; procedure, shortened: as §2
Mus musculus [17] = assay: In vivo Protac activity at cereblon/cullin/BRD4 in tumor of human RS4:11 cells xenografted in SCID mouse assessed as reduction in BRD4 protein expression at 1 to 5 mg/kg, iv administered as single dose and measured at 24 hrs post dose by Western blot analysis; type: functional, organism-based; procedure, shortened: as §3
[18] = molecular target: T2, Protein cereblon/Bromodomain-containing protein 4/Cullin-4A (Homo sapiens); assay: Protac activity at cereblon/cullin 4A/BRD4 in human RS4:11 cells assessed as BRD4 degradation at 0.5 nM after 3 hrs by Western blot analysis; type: cell-based
RS4-11 [19] = assay: Antitumor activity against human RS4:11 cells xenografted in SCID mouse assessed as induction of apoptosis by measuring PARP cleavage at 1 to 5 mg/kg, iv administered as single dose and measured at 1 to 24 hrs post dose by Western blot analysis; type: functional, organism-based; procedure, shortened: as §3
MV4-11 [20] = assay: Induction of apoptosis in human MV4-11 cells at 1 nM after 24 hrs by Annexin V/propidium iodine-double staining-based flow cytometry relative to control; type: functional; procedure, shortened: as §1
[21] = molecular target: T3, Protein cereblon/Bromodomain-containing protein 3/Cullin-4A (Homo sapiens) (UniProt Q15059+Q96SW2+Q13619); assay: Protac activity at cereblon/cullin 4A/BRD3 in human RS4:11 cells assessed as BRD3 degradation at 0.5 nM after 3 hrs by Western blot analysis; type: cell-based
[22] = Drug uptake in lungs of SCID mouse xenografted with human RS4:11 cells at 5 mg/kg, iv measured at 6 hrs by LC-MS/MS analysis; type: ADME, organism-based, Lung; conditions: in vivo, BLD = below limit of detection; procedure, shortened: as §5
[23] = molecular target: T1, Protein cereblon/Bromodomain-containing protein 2/Cullin-4A (Homo sapiens); assay: Protac activity at cereblon/cullin 4A/BRD2 in human MV4-11 cells assessed as BRD2 degradation at 30 to 100 pM after 3 hrs by Western blot analysis; type: cell-based
[24] = molecular target: T3, Protein cereblon/Bromodomain-containing protein 3/Cullin-4A (Homo sapiens); assay: Protac activity at cereblon/cullin 4A/BRD3 in human RS4:11 cells assessed as BRD3 degradation at 10 pM after 3 hrs by Western blot analysis; type: cell-based

T1 sequence (P25440 whole entry, looked up): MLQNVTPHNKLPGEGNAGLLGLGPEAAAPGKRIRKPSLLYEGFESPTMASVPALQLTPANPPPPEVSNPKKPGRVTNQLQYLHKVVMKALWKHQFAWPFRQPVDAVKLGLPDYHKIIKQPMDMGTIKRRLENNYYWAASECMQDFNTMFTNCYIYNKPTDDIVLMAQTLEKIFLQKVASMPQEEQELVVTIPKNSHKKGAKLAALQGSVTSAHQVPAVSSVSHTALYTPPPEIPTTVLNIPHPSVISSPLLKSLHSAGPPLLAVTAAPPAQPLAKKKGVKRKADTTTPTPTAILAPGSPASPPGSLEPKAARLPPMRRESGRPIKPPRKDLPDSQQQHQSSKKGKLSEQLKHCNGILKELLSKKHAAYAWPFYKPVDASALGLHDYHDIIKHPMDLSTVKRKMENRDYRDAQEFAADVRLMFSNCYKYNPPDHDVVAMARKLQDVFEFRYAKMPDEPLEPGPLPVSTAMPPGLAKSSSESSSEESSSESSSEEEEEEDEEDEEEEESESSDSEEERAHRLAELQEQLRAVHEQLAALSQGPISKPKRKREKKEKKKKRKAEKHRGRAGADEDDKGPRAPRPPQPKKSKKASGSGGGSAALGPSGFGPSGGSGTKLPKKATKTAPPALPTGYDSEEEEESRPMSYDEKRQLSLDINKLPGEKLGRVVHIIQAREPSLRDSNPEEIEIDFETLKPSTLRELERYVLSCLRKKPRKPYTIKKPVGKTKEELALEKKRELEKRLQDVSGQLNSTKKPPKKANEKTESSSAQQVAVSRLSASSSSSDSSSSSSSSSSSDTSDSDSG
T1 sequence (Q13619 whole entry, looked up): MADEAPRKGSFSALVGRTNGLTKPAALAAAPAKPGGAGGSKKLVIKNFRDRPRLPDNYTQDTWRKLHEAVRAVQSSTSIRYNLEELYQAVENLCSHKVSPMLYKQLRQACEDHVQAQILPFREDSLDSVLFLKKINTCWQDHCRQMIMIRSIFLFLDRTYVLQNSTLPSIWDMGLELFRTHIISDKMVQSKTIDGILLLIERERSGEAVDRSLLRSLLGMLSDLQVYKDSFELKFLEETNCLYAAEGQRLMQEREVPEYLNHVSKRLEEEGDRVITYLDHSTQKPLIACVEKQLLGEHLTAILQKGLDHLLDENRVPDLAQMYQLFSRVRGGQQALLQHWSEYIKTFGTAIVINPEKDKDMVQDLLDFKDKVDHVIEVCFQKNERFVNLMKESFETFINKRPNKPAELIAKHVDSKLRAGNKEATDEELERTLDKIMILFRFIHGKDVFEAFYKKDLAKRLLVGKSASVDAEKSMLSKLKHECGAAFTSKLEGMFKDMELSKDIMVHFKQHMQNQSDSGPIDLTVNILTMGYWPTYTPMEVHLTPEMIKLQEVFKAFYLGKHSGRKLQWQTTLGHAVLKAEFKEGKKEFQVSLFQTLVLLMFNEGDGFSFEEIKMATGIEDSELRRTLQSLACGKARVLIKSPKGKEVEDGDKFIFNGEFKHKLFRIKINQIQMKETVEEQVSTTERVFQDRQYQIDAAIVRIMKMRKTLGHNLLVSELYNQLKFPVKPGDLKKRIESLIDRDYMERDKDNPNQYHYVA
T1 sequence (Q96SW2 whole entry, looked up): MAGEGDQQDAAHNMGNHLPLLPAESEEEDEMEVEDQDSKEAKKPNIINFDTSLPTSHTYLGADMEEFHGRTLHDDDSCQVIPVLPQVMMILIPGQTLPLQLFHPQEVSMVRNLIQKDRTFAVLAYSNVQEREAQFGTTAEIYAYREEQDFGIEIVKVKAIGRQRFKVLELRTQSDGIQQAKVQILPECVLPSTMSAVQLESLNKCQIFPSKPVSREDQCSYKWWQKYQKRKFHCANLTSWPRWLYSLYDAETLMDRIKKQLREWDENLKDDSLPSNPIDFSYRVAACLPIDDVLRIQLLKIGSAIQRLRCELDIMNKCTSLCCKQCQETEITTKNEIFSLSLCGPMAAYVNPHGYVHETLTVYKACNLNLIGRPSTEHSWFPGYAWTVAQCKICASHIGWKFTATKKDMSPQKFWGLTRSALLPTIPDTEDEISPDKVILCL
T3 sequence (Q13619 whole entry, looked up): as the sequence (Q13619 whole entry, looked up) above
T3 sequence (Q15059 whole entry, looked up): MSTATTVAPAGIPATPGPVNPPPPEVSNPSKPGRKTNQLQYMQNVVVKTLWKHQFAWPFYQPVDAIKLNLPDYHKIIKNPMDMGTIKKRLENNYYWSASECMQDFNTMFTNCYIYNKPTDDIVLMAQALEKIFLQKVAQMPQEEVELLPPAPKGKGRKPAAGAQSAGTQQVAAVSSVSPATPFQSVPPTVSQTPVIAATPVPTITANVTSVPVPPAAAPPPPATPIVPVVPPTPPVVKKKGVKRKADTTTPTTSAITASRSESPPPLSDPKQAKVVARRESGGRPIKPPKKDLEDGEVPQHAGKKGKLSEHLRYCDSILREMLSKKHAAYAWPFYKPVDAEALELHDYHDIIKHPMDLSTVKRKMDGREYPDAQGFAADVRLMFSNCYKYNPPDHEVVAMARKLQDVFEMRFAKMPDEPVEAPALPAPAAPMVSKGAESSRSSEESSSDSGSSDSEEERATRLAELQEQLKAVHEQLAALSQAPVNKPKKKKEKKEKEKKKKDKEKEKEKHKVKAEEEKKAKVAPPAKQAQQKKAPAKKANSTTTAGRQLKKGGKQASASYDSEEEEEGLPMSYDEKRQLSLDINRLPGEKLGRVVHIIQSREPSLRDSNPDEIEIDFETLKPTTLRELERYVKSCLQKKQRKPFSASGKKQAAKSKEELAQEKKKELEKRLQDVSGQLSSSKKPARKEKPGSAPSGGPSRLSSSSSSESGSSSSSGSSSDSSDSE
T3 sequence (Q96SW2 whole entry, looked up): as the sequence (Q96SW2 whole entry, looked up) above

Cc1nnc2n1Cc1sc(C#Cc3cnn(CCCC#Cc4cccc5c4CN(C4CCC(=O)NC4=O)C5=O)c3)c(Cc3ccccc3)c1OC2 (stereo not given)
Activity (RS4-11 [1]): 15 - 30%
Activity (RS4-11 [2]): Active
IC50 (MV4-11 [3]): 0.0083 nM
Activity (MV4-11 [4]): Active
Activity [5]: Active
Activity (Mus musculus [6]): Active
Activity [7]: inactive
Drug uptake [8]: Bld
Activity (MV4-11 [9]): Active
Drug uptake [10]: Bld
Cp [11]: Bld
Activity [12]: Active
Activity (Mus musculus [13]): Active
Activity (MOLM-13): Dose-dependent effect
IC50 (RS4-11 [14]): 0.032 nM
Activity [15]: inactive
TGI (RS4-11 [16]): Active
Activity (Mus musculus [17]): Active
Activity [18]: Active
Activity (RS4-11 [19]): Active
Activity (MV4-11 [20]): >60%
Activity [21]: Active
Drug uptake [22]: Bld
Activity [23]: Active
Activity [24]: Active
